Test results published in BindingDB's records for doi:10.1016/j.bmcl.2009.08.036 (Glaxosmithkline, 2009).

Molecular target: T1, Oxysterols receptor LXR-beta (Homo sapiens, UniProt P55055)
T1 sequence (P55055 whole entry): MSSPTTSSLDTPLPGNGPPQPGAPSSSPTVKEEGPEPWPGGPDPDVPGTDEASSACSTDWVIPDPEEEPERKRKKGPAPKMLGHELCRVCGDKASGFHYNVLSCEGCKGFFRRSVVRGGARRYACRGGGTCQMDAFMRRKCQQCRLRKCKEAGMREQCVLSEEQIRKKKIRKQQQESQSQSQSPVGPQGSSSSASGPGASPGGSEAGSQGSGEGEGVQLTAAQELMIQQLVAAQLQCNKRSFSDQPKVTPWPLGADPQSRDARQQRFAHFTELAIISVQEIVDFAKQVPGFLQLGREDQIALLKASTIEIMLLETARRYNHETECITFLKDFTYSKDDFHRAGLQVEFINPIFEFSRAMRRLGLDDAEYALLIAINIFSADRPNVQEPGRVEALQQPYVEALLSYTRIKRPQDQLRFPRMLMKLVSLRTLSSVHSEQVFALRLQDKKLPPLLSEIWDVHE
Assay: Agonist activity at human LXRbeta assessed as association of SRC1 to LXRbeta ligand binding domain by FRET based cell-free ligand sensing assay
Method in brief: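 Cell-free FRET ligand-sensing assay measuring ligand-dependent recruitment of a 24-amino-acid steroid receptor coactivator 1 (SRC1) fragment to the LXR ligand-binding domain. Percent efficacy is expressed against the maximal agonist response of the reference agonist. Values are means of at least two experiments, standard deviation ≤10%.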

Work on `O=C(O)C1CCCc2c(OCCCN(Cc3cccc(C(F)(F)F)c3Cl)CC(c3ccccc3)c3ccccc3)cccc21` (racemic) [(+/-)-5-(3-((2-chloro-3-(trifluoromethyl)benzyl)(2,2-diphenylethyl)amino)propoxy)-1,2,3,4-tetrahydronaphthalene-1-carboxylic acid] yielded an EC50 of 26 nM.
